Results on two compounds are retold here after ChEMBL document CHEMBL5113379, “4-Oxooctahydroquinoline-1(2H)-carboxamides as hepatitis B virus (HBV) capsid core protein assembly modulators” (Bioorg Med Chem Lett, 2022).

The test system of one data set is Hepatitis B virus. Nature of the data set: Antiviral activity against HBV infected in mouse AML12HBV10 cells assessed as reduction in viral replication incubated for 48 hrs and measured by [alpha-32P]UTP-labeled radio-probe based dot blot hybridization assay. The following applies: aml12hbv10. Type of data set: functional, organism-based. The method in brief: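 The test used the stable HBV line AML12HBV10, derived from immortalized mouse hepatocytes (AML12). HBV replication was measured by dot blot hybridization and EC50 was determined.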

Data set [1] in a line: Metabolic stability in human liver microsomes assessed as half-life. Type of data set: ADME, Microsome.
The nature of data set [2]: Metabolic stability in mouse liver microsomes assessed as half-life. Type of data set: ADME, Microsome. For orientation: Liver microsomes are vesicles of endoplasmic reticulum, rich in cytochrome P450 enzymes.
A short description of data set [3]: Solubility of the compound at pH 4. The following applies: buffer. The data set is classed as physicochemical.
Data set [4] is described as follows: Solubility of the compound at pH 7. The following applies: buffer. Type of data set: physicochemical.
Data set [5] can be described thus: Plasma protein binding in mouse. Type of data set: ADME, cell-free.
Data set [6] in a line: Plasma protein binding in human. The data set is classed as ADME, cell-free.
Data set [7] can be described thus: Half-life in mouse at 3 mg/kg, iv. Type of data set: ADME, organism-based. The following applies: in vivo.
The nature of data set [8]: AUClast in mouse at 3 mg/kg, iv. Type of data set: ADME, organism-based. Further details: time 0 - last, dose 3 mg/kg, route iv. The following applies: in vivo.
Data set [9] is described as follows: Observed volume of distribution at steady state in mouse at 3 mg/kg, iv. The following applies: in vivo, read-out: Vdss. The data set is classed as ADME, organism-based.
Data set [10] is described as follows: Half-life in mouse at 10 mg/kg, po. The data set is classed as ADME, organism-based. As to conditions: in vivo.
Data set [11] in a line: Cmax in mouse at 10 mg/kg, po. Type of data set: ADME, organism-based. Further details: dose 10 mg/kg, route po. The following applies: in vivo.
Data set [12] can be described thus: AUClast in mouse at 10 mg/kg, po. Type of data set: ADME, organism-based. Further details: time 0 - last, dose 10 mg/kg, route po. As to conditions: in vivo.
The nature of data set [13]: Oral bioavailability in mouse at 10 mg/kg. Type of data set: ADME, organism-based. As to conditions: in vivo.
A short description of data set [14]: Cytotoxicity against mouse […] measured by MTT assay. The data set is classed as toxicity, cell-based, AML12HBV10. As to conditions: AML12HBV1 cells. The procedure, abridged: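 Cytotoxicity was measured by MTT assay in the stable HBV line AML12HBV10, derived from immortalized mouse hepatocytes (AML12), and CC50 was determined.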
For orientation: Formazan colour is commonly taken as a measure of viable cells.

The nature of data set [15]: Apparent permeability across apical to basolateral membrane in human Caco-2 cells. Type of data set: ADME, cell-based. A general note: Passage across Caco-2 layers is used to estimate intestinal permeability.
The nature of data set [16]: Apparent permeability across basolateral to apical membrane in human Caco-2 cells. The data set is classed as ADME, cell-based.
The nature of data set [17]: Efflux ratio for apparent permeability across basolateral to apical side to apical to basolateral side in human Caco2 cells. The data set is classed as ADME, cell-based. As to conditions: Caco-2.

≈ marks a conversion by molar mass, not a printed value. Some results are limits rather than exact numbers.

By EC50 is commonly meant the concentration that produces a half-maximal response. A word on the solubility: it is how much of the substance goes into solution per volume. A low value points to a poorly soluble substance. For orientation: Cmax means the highest concentration seen after dosing. As for `O=C1CCN(C(=O)Nc2ccc(F)c(Cl)c2)C2CCCCC12` (stereo in doubt; 61), the EC50 with Hepatitis B virus stood at 460 nM. The t1/2 is 71 min in [1] (microsomes), 56 min in data set [2] (microsomes), 36 min in [7] and 42 min in data set [10]. Also, the solubility in [3] stood at 239 µM (≈ 77.6 µg/mL); in data set [4] it was 253 µM (≈ 82.2 µg/mL). The figures for the PPB in data set [5] and in data set [6] were 94% and 90%, respectively. In addition, the AUClast in [8] was found to be 1952 ng·h/mL; in data set [12], 4516 ng·h/mL. Also, the Vd in data set [9] stood at 0.8 L/kg. The compound also showed a Cmax in data set [11] of 2727 ng/mL. Further, the F in data set [13] worked out at 69%.

Usually half-life stands for how long it takes for the measured level to halve. What is called CC50 is the concentration giving 50% cytotoxicity. Read a high CC50 as better tolerance by the cells. Broadly, the Papp A→B is how fast a substance crosses the layer from the apical side. By Papp B→A is commonly meant how fast a substance crosses the layer from the basolateral side. A word on the efflux ratio: it is a quotient of directional permeabilities that is used to spot active efflux. As to `O=C1CCN(C(=O)Nc2ccc(F)c(Cl)c2)[C@H]2CCCC[C@@H]12` (relative stereo), in the data set on Hepatitis B virus, the EC50 amounted to 710 nM. Further, the results for the half-life in data set [1] (liver microsomes) and in [2] (liver microsomes) were 56.8 min and 32 min, respectively. Also, the 50% cytotoxic concentration (CC50) in [14] is over 100000 nM. For the same compound, in data set [15], the apparent permeability from apical to basolateral (Papp A→B) amounted to 14.7 ×10⁻⁶ cm/s. Also, the Papp B→A in data set [16] came out at 7.8 ×10⁻⁶ cm/s. Moreover, the efflux ratio in data set [17] was 0.5.
